Experiment [1] has as its target Protein farnesyltransferase (Rattus norvegicus). Briefly: Inhibition of farnesyltransferase assessed as farnesylation of Dansyl-GCVLS peptide.
The nature of experiment [2]: Cell cycle arrest in human STS-26T cells assessed as accumulation in G1 phase at 1 uM after 24 hrs. Format: functional, cell-based. Summed up: (§1)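 STS-26T cells were grown in RPMI-1640 with 5% FBS and penicillin/streptomycin at 37 °C under 5% CO2. About 24 h after plating, cells were treated with 1 µM compound, alone or with 1 µM lovastatin, against a DMSO control. After 24 h, DNA content was read by flow cytometry (at least 10^4 events). G1, S and G2/M percentages of the nonapoptotic population came from histogram fitting.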

Experiment [3] is described as follows: Cell cycle arrest in human STS-26T cells assessed as accumulation in G2/M phase at 1 uM after 24 hrs. The experiment is classed as functional, cell-based. The gist of the method:
as §1

The nature of experiment [4]: Cell cycle arrest in human STS-26T cells assessed as accumulation in S phase at 1 uM after 24 hrs. Format: functional, cell-based. Summed up:
as §1

A short description of experiment [5]: Apoptosis in human STS-26T cells at 1 uM after 24 hrs. The experiment is classed as functional.
The next experiment relates to STS-26T. Briefly: Growth inhibition of human STS-26T cells at 1 to 5 uM after 24 hrs. The experiment is classed as functional, cell-based. Summed up: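 STS-26T cultures were plated in medium with 5% FBS and dosed about 24 h later at 1, 3 or 5 µM, alone or with 1 µM lovastatin, against a DMSO vehicle. Cells were harvested at various times by trypsinization and counted with a hemocytometer; viability was judged by trypan blue exclusion. Values are means ± SD of three culture dishes.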

Active and inactive are the calls of the source. The rule behind the calls is not given here.

`C=CC/C(=C\COP(=O)(O)O)CC/C=C(\C)CCC=C(C)C`: the IC50 in experiment [1] is 13 nM.

As for `CC[C@H](C)C(=O)O[C@H]1C[C@@H](C)C=C2C=C[C@H](C)[C@H](CC[C@@H]3C[C@@H](O)CC(=O)O3)[C@H]21` [LOVASTATIN], the Activity in experiment [2] is 53%; in experiment [3], 10%; in experiment [4], 37%; in experiment [5], 0.3%.

In the case of `CC(C)=CCC/C(C)=C/CC/C(=C/COP(=O)(OCc1ccc([N+](=O)[O-])o1)N(C)CCCCCl)C(C)(C)C` (centres undefined), the result in the experiment with STS-26T was inactive.

Regarding `C=CC/C(=C\COP(=O)(OCc1ccc([N+](=O)[O-])o1)N(C)CCCCCl)CC/C=C(\C)CCC=C(C)C` (centres undefined), the result in the experiment with STS-26T was inactive. Also, the Activity in experiment [2] was determined as 48%; in experiment [3], 12%; in experiment [4], 40%; in experiment [5], 0.5%.

On to `CC(C)=CCC/C(C)=C/CC/C(=C/COP(=O)(O)O)C(C)(C)C`, for which the IC50 in experiment [1] was determined as 16 nM.

`CC(C)=CCC/C(C)=C/CC/C(=C/COP(=O)(OCc1ccc([N+](=O)[O-])o1)N(C)CCCCCl)CC=C(C)C` (centres undefined): in the experiment on STS-26T, the outcome was inactive.

Turning to `CC(C)=CCC/C(C)=C/CC/C(=C/COP(=O)(O)O)CC=C(C)C`, the IC50 in experiment [1] is 5000 nM.

For orientation: IC50 means the concentration needed to halve the response being measured.

The values are drawn from ChEMBL document CHEMBL1145405, “Synthesis, biochemical, and cellular evaluation of farnesyl monophosphate prodrugs as farnesyltransferase inhibitors” (J Med Chem, 2007).
